From the EternaBench riboswitch data

System: MS2 coat protein
Experiment: apparent Kd, MS2 coat protein; higher = weaker binding; RNA-MaP array; FMN 200 µM where present
In short: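 Stalled E. coli RNA polymerase transcribed the designs on Illumina sequencing-chip clusters. SNAP-549-labelled MS2 coat protein was titrated from 0.7 or 1.5 nM, doubling to 3 µM, without and then with constant ligand, in 100 mM Tris-HCl pH 7.5, 80 mM KCl, 4 mM MgCl2, BSA, DTT, yeast tRNA and Tween-20. Per-cluster binding curves were fitted to green signal normalised to red-channel RNA signal and control-cluster median Fmax. The apparent Kd is the median of the filtered fits.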

[1] = designed as: OFF switch for flavin mononucleotide, no ligand
[2] = ligand present: flavin mononucleotide, designed as: OFF switch for flavin mononucleotide
[3] = designed as: ON switch for flavin mononucleotide, no ligand
[4] = ligand present: flavin mononucleotide, designed as: ON switch for flavin mononucleotide

| Sequence | apparent Kd [1] [nM] | apparent Kd [2] [nM] | apparent Kd [3] [nM] | apparent Kd [4] [nM] |
| --- | --- | --- | --- | --- |
| GCACGGCAUGUAGGAUAUCGAGCGCCGGGCGCUCGAGAAGGACAUGAGGAUCACCCAUGUAUUCUCAGUGAGAGAGUGCUGUGC | 36.1 | 55.9 | – | – |
| AAAUUUAACGAAGGAUAUGGAUACAUGAGGAUCACCCAUGUAUAUUUUGUGAUCUUGUUUAAGAUCCAGAAGGUCGUAUACAUA | 24 | 56.1 | – | – |
| ACUGUUUGAUUCCUCUUAUACAUGAGGAUCACCCAUGUUAUCGAGGAUAUGCAUUAGAGUGUUUGGCAGAAGGCGAUGUAAUUG | 6.9 | 23.4 | – | – |
| GAUUACAAGUAAGGAUAUGUAUAUGAAACAUAUACAGAAGGUACAUGAGGAUCACCCAUGUUCUUGCAAAGCGAAUAUGUAAUC | 17.3 | 21 | – | – |
| AUCAGCUCAUCAGGAUAUACAUCACUGCUUCGGCAGUGUAUUAAGAUCACAUGAGGAUCACCCAUGUAGAAGGGAUGAGCUGAU | 32.7 | 347 | – | – |
| AGCACGAAAGUGCAACGAUGUAGCAGAAGGACAUGAGGAUCACCCAUGUAAGCAGUAUCUGCAAUGUAGGAUAUGCUACAUCGA | 13.6 | 119 | – | – |
| UGAUAGGACAGAGGAUAUACCGAUAGGAUCUACUAUCGAACAAUUCUCACAUGAGGAUCACCCAUGUAGAAGGCUGUCCUAUCU | 15.8 | 30.2 | – | – |
| AAAACAUGAGGAUCACCCAUGUAAAGAACGGUUAAUAAAUGUGAGGAUAUACUAAAAUUUUCGUAGUAGAAGGCACUGGGUACA | – | – | 22.2 | 24.8 |
| GAAAACUGAGGAUAUACUUUGGGAAAAGAAAAGAUGAUGUUACAUGAGGAUCACCCAUGUAGAAGGCAGAAAAA | 25.9 | 36 | – | – |
| ACAUGUUUUACAGGAUAUGUUAUACAAUAAACAAUCAGUUAUUAUGAUUUUACAGAAGGGUAUACAUGAGGAUCACCCAUGUUA | 23 | 19.1 | – | – |
| UUUUAACAUGAGGAUCACCCAUGUGAGGAUAUCGAAAUUUAUAUUUAUAUUUAUUAAACGAGAAGGCACAUUUU | 70.2 | 100 | – | – |
| UGUGCGUUGAUCUUCGAUCGGAGUACAUGAGGAUCACCCAUGUAGGAUAUUCAAAGACGCAGAUAGAAGAAGGACAUCGGUUUC | 10.6 | 9.43 | – | – |
| UACAGACAUGAGGAUCACCCAUGUGAGGAUAUCGAUAACGAUAACAUAAUAUAAACGGCGAGAAGGCACAGCAU | 31.7 | 34.9 | – | – |
| UGAACUCAUGUAGGAUAUGCAUGGCGAAGCUACGCAGAAGGACAUGAGGAUCACCCAUGUUCUAGCGUCUGAGUACAGAUGCAA | 148 | 118 | – | – |
| GUCAGCUCGUGAGGAUAUACAACACUGCUUCGGCAGUGUAUUCAGAUCACAUGAGGAUCACCCAUGUAGAAGGCACGAGCUGAU | 12.8 | 206 | – | – |
| GUGCAUACGUGAGGAUAUGUAUUAGAUAGUGGUACAGAAGGCAUGUCAGAUGACAUGAGGAUCACCCAUGUUGGCACAAUGCGC | – | – | 137 | 30.5 |
| UUAUUGUGAGGAUAUCAGGUGUGCUAGCGUACUGGUACAUCUGAGAAGGCACAUGAGGAUCACCCAUGUUUCUU | 23.4 | 66.9 | – | – |
| UUAAAUCAUGUAGGAUAUGCAUGGCGAAGCUACGCAGAAGGACAUGAGGAUCACCCAUGUUCUAGCGUCUGAGUUCAGAUGCAA | 20.9 | 41.7 | – | – |
| AGGGUAGACGUAGGAUAUACGGAAUGAAUGAAAGUAGAAGGAUGACAUGAGGAUCACCCAUGUGAAAUGAAAUGAUGAAGGGUG | 579 | 510 | – | – |
| AUAAGCUCGUCAGGAUAUACGUCACUGCGUCAGCAGUGUGGUAAGAUCACAUGAGGAUCACCCAUGUAGAAGGGACGAGCUGAU | 14.7 | 266 | – | – |
| CUUUCGUGAGGAUAUGUGGCUUCGAUCGUGAGAUCGAGGAAACAGAAGGCACAUGAGGAUCACCCAUGUUCCUC | 35.9 | 421 | – | – |
| AUAUCUCUAUUAGUUCCAAUACGAACAUGAGGAUCACCCAUGUAGGAUAUGCUAGAAGUUGUGUUGCAGAAGGACAUGUACCUU | 11.7 | 25.8 | – | – |
| AAAAAAAAAAGUCAGGAUAUACAAAUUUUUACAUGAGGAUCACCCAUGUUAAAAAAAAAAAAAAAGUAGAAGGGACAAAAAAAAAA | – | – | 20.9 | 16.9 |
| GGAUAGGACAGAGGAUAUACGUGCUAGAGAUACUAGCCAAAUUUCCUCACAUGAGGAUCACCCAUGUAGAAGGCUGUCCUAUCG | 6.86 | 84.5 | – | – |
| GGUCCGUGUACAUGAGGAUCACCCAUGUCGAUGUUUCCUGGACAGGAUAUAUGCUUAAUACCGACAUAGAAGGGUCCACGUGUG | – | – | 91 | 191 |
| UUUUUUUUUAGAGGAUAUAUUGUGUGUUAUAUAAUAGAAGGCUAAACAAACAUGAGGAUCACCCAUGUUGUCCAUGUCGUCGGC | – | – | 15.3 | 20.7 |
| AGUACCAUGUAGAAGGGAUAUCUGAUUCAGAUAUCAGGAUAUACAUGAGGAUCACCCAUGUAAAUGUACUCCACGAAAGUGGAA | 22.1 | 63.8 | – | – |
| CGUGCGUAUGUGAGGAUAUGCUGGUCCUUGGAUCGGCAGAAGGCACAUGAGGAUCACCCAUGUGGUGUCGUUCU | 172 | 23.1 | – | – |

| Sequence | apparent Kd [1] [nM] | apparent Kd [2] [nM] | apparent Kd [3] [nM] | apparent Kd [4] [nM] |
| --- | --- | --- | --- | --- |
| UUUAUUUUUAGAGGAUAUAUUGUGUGUGAGAGAAUAGAAGGCUAAACAUACAUACAUAACAUGAGGAUCACCCAUGUCCAUGUU | – | – | 69.2 | 54.9 |
| UUCUUUCCUCAUGUACAUGAGGAACAUGAGGAUCACCCAUGUAGAAGGAUUUCAAUUAAAUUAAAAUAGGAUAUACAUCUAUUU | 10.4 | 9.34 | – | – |
| UGUUGUAAUACAGGAUAUCUAUUAUUUUUAUUUAGAGAAGGGUAAUCACAUGAGGAUCACCCAUGUAUAUACGAGGAAGAAGAG | – | – | 186 | 182 |
| ACAUACAUUCGAGGAUAUCGGUGAUUAAUUUUACGAGAAGGCGAUUUAAGGCAUAAUGCUUUAGACAUGAGGAUCACCCAUGUA | – | – | 72.9 | 34.4 |
| AUGUACCUAGGAUAUACAUGAGGAUCACCCAUGUCACAAAUAAAACACAGGUAUCCUGGUAGAAGGAGGAACAA | 25 | 105 | – | – |
| UCCUGGCGAGGAUAUACAAAGUUUUUCACGUUUUGUUUCGAACAUGAGGAUCACCCAUGUAGAAGGUGCUACUG | 62.6 | 52.8 | – | – |
| AGAUGUACCUAGGAUAUCCGUCGAAUUGGACUAGGAGAAGGAGGUACAUGAGGAUCACCCAUGUAUGACUCCUG | 10.5 | 13.1 | – | – |
| AGUCAUACAGGAUAUACAUGAGGAUCACCCAUGUAUAUCCUACAUGGGUGAUCCUCAUGUAGAAGGGUAUGACA | 13.5 | 11.6 | – | – |
| ACUGAAGUCACAGGAUAUCAUAUGUCGGCACAUUGAGAAGGGUGACUGGGCUACAUGAGGAUCACCCAUGUGCCGUCGUAACAA | – | – | 104 | 80.4 |
| AAGAUGUAAGGAUAUGCUGCUCGUCACAAAAGUGAUGAGUAGCAGAAGGUACAUGAGGAUCACCCAUGUAGAGA | 31.4 | 55.7 | – | – |
| UACGUAUGAGGAUAUACAAACAGAAAAAUCAGACGUAACUGACAUGAGGAUCACCCAUGUAGAAGGCAUAUACA | 27.7 | 18.6 | – | – |
| GUCUUCCUAGGAUAUACAUGAGGAUCACCCAUGUACAGUUUCGUCAAAGGAUAAUCGCGUAGAAGGAGGUGGAU | 16.5 | 23.6 | – | – |
| AGGAAGUGAGGAUAUGCUGCUCGUCACUUGCGUGAUGAGUAGCAGAAGGCACAUGAGGAUCACCCAUGUAAAGA | 40.2 | 55.1 | – | – |
| CCAUGUUAGCAGGAUAUGCCAUUAUUCCUUUACGCAGAAGGGCUUACAUGAGGAUCACCCAUGUAACAUUUCAU | 13.4 | 29.5 | – | – |
| CUUUUGUGAGGAUAUCAGUGGUAAUACAAUAGUAUUACUACUGAGAAGGCACAUGAGGAUCACCCAUGUUCCUC | 44.5 | 220 | – | – |
| AUUAAACAUGAGGAUCACCCAUGUCAACAAAGUCGAGGAUAUGGGCAAAUAAAAUAAGAACCAGAAGGCGAAUAAU | – | – | 259 | 38 |
| UAUAACUUACAGAAGGGUAUUGUGGUGCAUUAUUAGUAGGAAAUACUAUACAGGAUAUGUAAUACAUGAGGAUCACCCAUGUUC | – | – | 22.3 | 14.9 |
| GACAUACAUGAGGAUCACCCAUGUUCAGACGAACAAGGAUAUGUGUGGAAACCAUACUAUACAGAAGGUGUCUGUC | – | – | 78.4 | 36 |
| GAUAGGACAGAGAAGGACAUAGCUAGAGAUACUAGCAUAUGAACCUUCACAUGAGGAUCACCCAUGUAGGAUAUCUGUCCUAUC | 3.51 | 3.96 | – | – |
| CCUCGACAUGAGGAUCACCCAUGUCAGGAUAUUGUGUAUCGGGUUUUUUACCGAAAGGCGAGAAGGGAUGUGUG | 16.9 | 23.1 | – | – |
| AACCUACAUGAGGAUCACCCAUGUAAGGAUAUGGCAUGAUUUGCGUCAGCCCGUUAAGUUAGAAGGUGCGUCGG | 14.8 | 16 | – | – |
| UUGUUAUAUGUAGGAUAUGCAUAUUAUUAUUAUGCAGAAGGACAUGAGGAUCACCCAUGUAUAUUAUUAUUAUAUGUUAUAUAU | 23.8 | 29.8 | – | – |
| GGCAGACAUGAGGAUCACCCAUGUGAGGAUAUCGUCAUAGAUGCAAAAGCAUCUAUGACGAGAAGGUACAUGCC | 23.2 | 19.2 | – | – |
| UGUUUUCAUGUAGGAUAUGCUUGUCGUAGAUACGCAGAAGGACAUGAGGAUCACCCAUGUUAAUGCUACAGAUUUUAGUUUCUU | 19.5 | 102 | – | – |
| UUUUUUGUUGUGAGGAUAUCGUUGUUGUUGUGGAUCGAGAAGGCACAUGAGGAUCACCCAUGUUUGUUGUGGUU | 89.1 | 220 | – | – |
| UUAUAUAGUGUGAGGAUAUGCUGGUCCUUGGAUCAGCAGAAGGCACAUGAGGAUCACCCAUGUAGUUUAUUUUU | 25.4 | 144 | – | – |
| GACUGCCGAGGAUAUACAUGAGGAUCACCCAUGUGCUUCAGCAUUUAAUAAUGCAUGGGUAGAAGGCGGUAGUC | 42.8 | 74.6 | – | – |
